According to ChEMBL document CHEMBL2093137, “WHO-TDR NTD Screening”:
In brackets after ≈: the same amount, converted by molar mass.

How the values were obtained:
Plasmodium falciparum K1 = experiment: WHO-TDR: Malaria; type: functional, organism-based, Homo sapiens; conditions: Erythrocyte
How it was run: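 Whole-organism screen of a 10,000-compound diverse library from Life Chemicals, filtered for drug-likeness and reactive groups, against intra-erythrocytic Plasmodium falciparum K1 strain in human red blood cells. The assay followed previously published standard procedures, with a reference drug as positive control. Antiplasmodial potency is reported as IC50.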

[1] = test system: Trypanosoma brucei brucei; experiment: WHO-TDR: Human African Trypanosomiasis (HAT); type: functional, organism-based; conditions: Squib-427
How it was run: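 Whole-organism screen of a 10,000-compound diverse library from Life Chemicals, filtered for drug-likeness and reactive groups, against bloodstream forms of Trypanosoma brucei Squib 427 strain. The assay followed previously published standard procedures, with reference drugs as positive controls. Antiparasitic potency is reported as IC50.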

Schistosoma mansoni = experiment: WHO-TDR: Schistosomiasis; type: functional; set-up: concentration or dose not given beside the values
How it was run: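 Whole-organism screen of a 10,000-compound diverse library from Life Chemicals, filtered for drug-likeness and reactive groups, against larval and/or adult worms of Schistosoma mansoni Puerto Rican strain. The assay followed previously published standard procedures, with a reference drug as positive control. Activity is reported as percent inhibition and as IC50.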

Leishmania infantum = experiment: WHO-TDR: Leishmaniasis; type: functional, organism-based, Mus musculus; conditions: Macrophage
How it was run: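 Whole-organism screen of a 10,000-compound diverse library from Life Chemicals, filtered for drug-likeness and reactive groups, against intracellular amastigotes of Leishmania infantum MHOM/MA(BE)/67 in murine peritoneal macrophage host cells. The assay followed previously published standard procedures, with a reference drug as positive control. Antiparasitic potency is reported as IC50.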

Brugia malayi = experiment: WHO-TDR: Lymphatic Filariasis; type: functional; set-up: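 tested at 10 µM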
How it was run: (§1)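 Whole-organism screen of a 10,000-compound diverse library from Life Chemicals, filtered for drug-likeness and reactive groups, against Brugia malayi microfilariae. The assay followed previously published standard procedures, with reference drugs as positive controls. Activity is reported as percent inhibition and as IC50.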

[2] = WHO-TDR: Cytotoxicity; type: toxicity, cell-based; conditions: human, MRC5 cells
Onchocerca ochengi = experiment: WHO-TDR: Onchocerciasis; type: functional; set-up: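 at 12.5 µM on microfilariae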
How it was run: as §1, with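 “microfilariae of Onchocerca ochengi or Onchocerca lienalis, used as animal-pathogen stand-ins for the human parasite.” for “Brugia malayi microfilariae.”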

Trypanosoma cruzi = experiment: WHO-TDR: Chagas disease; type: functional, organism-based, Homo sapiens; conditions: MRC5
How it was run: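 Following previously published standard procedures, with a reference drug as positive control, a whole-organism assay was run on Trypanosoma cruzi Tulahuen CL2 beta-galactosidase strain amastigotes inside MRC-5SV2 human lung fibroblast host cells. The 10,000 compounds tested formed a diverse Life Chemicals library filtered for drug-likeness and reactive groups. Results are expressed as IC50 for antiparasitic potency.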

For `NC(=O)Cc1csc(SCC(=O)c2ccccc2)n1`, the IC50 (Plasmodium falciparum K1) was greater than 8.77 µg/mL, the IC50 [1] was greater than 8.77 µg/mL and the “% Inhibition” value (Schistosoma mansoni) was 16.7%. For the same molecule, the IC50 (Leishmania infantum) was 0.284 µg/mL (≈ 0.971 µM), the “% Inhibition” value (Brugia malayi) was 0% and the IC50 [2] was greater than 8.77 µg/mL. The “% Inhibition” value (Onchocerca ochengi) was 0% and the IC50 (Trypanosoma cruzi) was greater than 8.77 µg/mL.

In the case of `CCn1ccc(C(=O)Nc2nc(C(C)(C)C)cs2)n1`, the IC50 (Plasmodium falciparum K1) is reported as greater than 8.35 µg/mL, the IC50 [1] is reported as greater than 8.35 µg/mL and the “% Inhibition” value (Schistosoma mansoni) is reported as 16.7%. For the same molecule, the IC50 (Leishmania infantum) was greater than 8.35 µg/mL, the “% Inhibition” value (Brugia malayi) was 0% and the IC50 [2] was greater than 8.35 µg/mL. For the same molecule, the “% Inhibition” value (Onchocerca ochengi) was 100% and the IC50 (Trypanosoma cruzi) was greater than 8.35 µg/mL.

In the case of `Cc1cc(C)c(S(=O)(=O)NCCNc2ccc(Nc3cccc(C)n3)nn2)c(C)c1`, the IC50 (Plasmodium falciparum K1) is reported as 2.41 µg/mL (≈ 5.65 µM), the IC50 [1] is reported as 4.14 µg/mL (≈ 9.71 µM) and the “% Inhibition” value (Schistosoma mansoni) is reported as 33.3%. For the same molecule, the IC50 (Leishmania infantum) was 5.4 µg/mL (≈ 12.7 µM), the “% Inhibition” value (Brugia malayi) was 0% and the IC50 [2] was 6.74 µg/mL (≈ 15.8 µM). The “% Inhibition” value (Onchocerca ochengi) was 100% and the IC50 (Trypanosoma cruzi) was 4.46 µg/mL (≈ 10.5 µM).

For `Cc1ccc(S(=O)(=O)NCC(c2cccc3ccccc23)N2CCOCC2)cc1C` (stereo not given), the IC50 (Plasmodium falciparum K1) was 8.79 µg/mL (≈ 20.7 µM), the IC50 [1] was 4.12 µg/mL (≈ 9.71 µM) and the “% Inhibition” value (Schistosoma mansoni) was 0%. The IC50 (Leishmania infantum) was greater than 12.7 µg/mL, the “% Inhibition” value (Brugia malayi) was 25% and the IC50 [2] was greater than 12.7 µg/mL. For the same molecule, the “% Inhibition” value (Onchocerca ochengi) was 100% and the IC50 (Trypanosoma cruzi) was 4.18 µg/mL (≈ 9.85 µM).

For `O=C(NCCOc1ccc(-c2ccc(F)cc2)nn1)c1cccc(C(F)(F)F)c1`, the IC50 (Plasmodium falciparum K1) was greater than 12.2 µg/mL, the IC50 [1] was greater than 12.2 µg/mL and the “% Inhibition” value (Schistosoma mansoni) was 0%. For the same molecule, the IC50 (Leishmania infantum) was greater than 12.2 µg/mL, the “% Inhibition” value (Brugia malayi) was 25% and the IC50 [2] was greater than 12.2 µg/mL. The “% Inhibition” value (Onchocerca ochengi) was 100% and the IC50 (Trypanosoma cruzi) was greater than 12.2 µg/mL.

In the case of `CCSc1nc(-c2ccccc2)c(NC(C)=O)s1`, the IC50 (Plasmodium falciparum K1) is reported as greater than 8.35 µg/mL, the IC50 [1] is reported as greater than 8.35 µg/mL and the “% Inhibition” value (Schistosoma mansoni) is reported as 0%. The IC50 (Leishmania infantum) was 0.27 µg/mL (≈ 0.97 µM), the “% Inhibition” value (Brugia malayi) was 0% and the IC50 [2] was greater than 8.35 µg/mL. The “% Inhibition” value (Onchocerca ochengi) was 0% and the IC50 (Trypanosoma cruzi) was greater than 8.35 µg/mL.

In the case of `COc1ccc(OC)c2sc(N(CCCn3ccnc3)C(=O)COc3ccccc3)nc12`, the IC50 (Plasmodium falciparum K1) is reported as 3.16 µg/mL (≈ 6.98 µM), the IC50 [1] is reported as 4.75 µg/mL (≈ 10.5 µM) and the “% Inhibition” value (Schistosoma mansoni) is reported as 0%. For the same molecule, the IC50 (Leishmania infantum) was greater than 14.7 µg/mL, the “% Inhibition” value (Brugia malayi) was 0% and the IC50 [2] was 4.9 µg/mL (≈ 10.8 µM). For the same molecule, the “% Inhibition” value (Onchocerca ochengi) was 100% and the IC50 (Trypanosoma cruzi) was 4.77 µg/mL (≈ 10.5 µM).

For `Cc1ccc(C(=O)Nc2nnc(Cc3cccs3)o2)cc1C`, the IC50 (Plasmodium falciparum K1) was greater than 9.4 µg/mL, the IC50 [1] was 0.383 µg/mL (≈ 1.22 µM) and the “% Inhibition” value (Schistosoma mansoni) was 25%. For the same molecule, the IC50 (Leishmania infantum) was greater than 9.4 µg/mL, the “% Inhibition” value (Brugia malayi) was 50% and the IC50 [2] was greater than 9.4 µg/mL. The “% Inhibition” value (Onchocerca ochengi) was 0% and the IC50 (Trypanosoma cruzi) was 3.01 µg/mL (≈ 9.61 µM).

For `O=C(Cc1csc(NC(=O)c2ccc(=O)[nH]c2)n1)NCc1cccs1`, the IC50 (Plasmodium falciparum K1) was greater than 11.2 µg/mL, the IC50 [1] was greater than 11.2 µg/mL and the “% Inhibition” value (Schistosoma mansoni) was 100%. For the same molecule, the IC50 (Leishmania infantum) was greater than 11.2 µg/mL, the “% Inhibition” value (Brugia malayi) was 20% and the IC50 [2] was greater than 11.2 µg/mL. The “% Inhibition” value (Onchocerca ochengi) was 0% and the IC50 (Trypanosoma cruzi) was greater than 11.2 µg/mL.

With `Cc1cccc(Nc2ccc(NCCNS(=O)(=O)c3ccc(F)cc3)nn2)n1` the IC50 (Plasmodium falciparum K1) was 0.582 µg/mL (≈ 1.45 µM), the IC50 [1] was 4.06 µg/mL (≈ 10.1 µM) and the “% Inhibition” value (Schistosoma mansoni) was 0%. The IC50 (Leishmania infantum) was greater than 12.1 µg/mL, the “% Inhibition” value (Brugia malayi) was 50% and the IC50 [2] was greater than 12.1 µg/mL. For the same molecule, the “% Inhibition” value (Onchocerca ochengi) was 100% and the IC50 (Trypanosoma cruzi) was greater than 12.1 µg/mL.

In the case of `Cc1ccc(-n2ncc3c(=O)[nH]c(-n4nc(C)cc4NC(=O)C4CC4)nc32)cc1`, the IC50 (Plasmodium falciparum K1) is reported as 0.637 µg/mL (≈ 1.64 µM), the IC50 [1] is reported as 0.378 µg/mL (≈ 0.971 µM) and the “% Inhibition” value (Schistosoma mansoni) is reported as 0%. For the same molecule, the IC50 (Leishmania infantum) was 0.313 µg/mL (≈ 0.804 µM), the “% Inhibition” value (Brugia malayi) was 0% and the IC50 [2] was 0.591 µg/mL (≈ 1.52 µM). For the same molecule, the “% Inhibition” value (Onchocerca ochengi) was 100% and the IC50 (Trypanosoma cruzi) was 0.214 µg/mL (≈ 0.55 µM).

For `CCc1ccc(S(=O)(=O)N2CCN(c3ccc(Nc4ccccn4)nn3)CC2)cc1`, the IC50 (Plasmodium falciparum K1) was 2.8 µg/mL (≈ 6.6 µM), the IC50 [1] was greater than 12.7 µg/mL and the “% Inhibition” value (Schistosoma mansoni) was 0%. The IC50 (Leishmania infantum) was 0.412 µg/mL (≈ 0.97 µM), the “% Inhibition” value (Brugia malayi) was 0% and the IC50 [2] was greater than 12.7 µg/mL. The “% Inhibition” value (Onchocerca ochengi) was 0% and the IC50 (Trypanosoma cruzi) was greater than 12.7 µg/mL.

With `COc1ccc(C(=O)C2C(=O)N(c3ccccc3)N=C2C)c(OC)c1` (stereo not given) the IC50 (Plasmodium falciparum K1) was greater than 10.2 µg/mL, the IC50 [1] was greater than 10.2 µg/mL and the “% Inhibition” value (Schistosoma mansoni) was 0%. The IC50 (Leishmania infantum) was greater than 10.2 µg/mL, the “% Inhibition” value (Brugia malayi) was 0% and the IC50 [2] was greater than 10.2 µg/mL. For the same molecule, the “% Inhibition” value (Onchocerca ochengi) was 100% and the IC50 (Trypanosoma cruzi) was greater than 10.2 µg/mL.

With `COc1cccc(-c2cc(CC(=O)NCCC(C)C)no2)c1` the IC50 (Plasmodium falciparum K1) was greater than 9.07 µg/mL, the IC50 [1] was greater than 9.07 µg/mL and the “% Inhibition” value (Schistosoma mansoni) was 0%. For the same molecule, the IC50 (Leishmania infantum) was greater than 9.07 µg/mL, the “% Inhibition” value (Brugia malayi) was 0% and the IC50 [2] was greater than 9.07 µg/mL. The “% Inhibition” value (Onchocerca ochengi) was 100% and the IC50 (Trypanosoma cruzi) was greater than 9.07 µg/mL.

With `COc1ccc(C)cc1S(=O)(=O)N1CCN(c2ccc(-c3cccs3)nn2)CC1` the IC50 (Plasmodium falciparum K1) was greater than 12.9 µg/mL, the IC50 [1] was greater than 12.9 µg/mL and the “% Inhibition” value (Schistosoma mansoni) was 0%. For the same molecule, the IC50 (Leishmania infantum) was 0.418 µg/mL (≈ 0.971 µM), the “% Inhibition” value (Brugia malayi) was 0% and the IC50 [2] was greater than 12.9 µg/mL. For the same molecule, the “% Inhibition” value (Onchocerca ochengi) was 0% and the IC50 (Trypanosoma cruzi) was greater than 12.9 µg/mL.
